# Measured values published in paper PMC2677757 (Drug metabolism and disposition: the biological fate of …, 2009).
# Marks after values point to notes of the source that are not given here.
# How the values were obtained:
# rSULT1A1 [1] = biological target: T1, rSULT1A1 (Rattus norvegicus, UniProt P17988); assay: Reversibility of the effect of GSSG on rSULT1A1 by reduction with DTT; type: biochemical; details: 25°C 1 hr pretreatment; 2-naphthol 250 μM, 4′-OH PCB 6 100 μM; mean and SD, n=3
# [2] = Solubility of OHPCBs in the SULT assay buffer by light scattering at 400 nm; type: physicochemical
# rSULT2A3 = biological target: T2, rSULT2A3 (Rattus norvegicus, UniProt P22789); assay: Inhibition of rSULT2A3-catalyzed sulfation of DHEA; type: biochemical; details: for Inhibition of rSULT2A3 reached: DHEA as substrate, within solubility limits
# T2 sequence (P22789 1-284): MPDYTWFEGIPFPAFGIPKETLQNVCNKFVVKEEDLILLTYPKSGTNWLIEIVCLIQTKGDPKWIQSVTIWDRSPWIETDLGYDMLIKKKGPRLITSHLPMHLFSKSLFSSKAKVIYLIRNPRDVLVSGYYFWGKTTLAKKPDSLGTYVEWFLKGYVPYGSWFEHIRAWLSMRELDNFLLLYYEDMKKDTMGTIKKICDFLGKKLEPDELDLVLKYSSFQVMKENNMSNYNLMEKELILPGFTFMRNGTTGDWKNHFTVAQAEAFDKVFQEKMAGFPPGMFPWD
# rSULT1A1 [3] = biological target: T1, rSULT1A1; assay: Sulfation of OHPCBs by rSULT1A1 pretreated with GSH or GSSG; type: biochemical; details: for Sulfation at varying OHPCB concentrations, rSULT1A1 pretreated with 1 mM GSSG: Fig. 3B; for Substrate inhibition in both reduced and oxidized rSULT1A1-catalyzed reactions: 1 mM GSH or 1 mM GSSG pretreatment; for Sulfation by GSSG-pretreated rSULT1A1 compared with GSH-pretreated enzyme: 1 mM GSSG vs 1 mM GSH, Fig. 3A
# Method in brief: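 DTT was stripped from purified enzyme by gel filtration at 4°C, leaving less than 0.06 mM. Enzyme was held 1 h at 25°C under argon with 1 mM GSH or GSSG, and GSH was checked by DTNB. Assays used 0.75 μg enzyme, 0.25 M phosphate pH 7.0, 200 μM PAPS and no 2-mercaptoethanol, 6 min at 37°C. Test compound was 100 μM or varied. PAP formation was corrected by a no-compound blank, in duplicate or triplicate.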
# hSULT2A1 = details: ref Liu et al., 2006; cited from earlier work
# rSULT1A1 [4] = biological target: T1, rSULT1A1; assay: Inhibition of rSULT1A1-catalyzed sulfation of 2-naphthol; type: biochemical
# rSULT1A1 [5] = biological target: T1, rSULT1A1; assay: Assay of OHPCBs as potential substrates of rSULT1A1; type: biochemical; details: presence of reducing agents; within limits of solubility
# Method in brief: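 Recombinant rat SULT1A1 was expressed in E. coli at 29°C without IPTG and purified by PAP-agarose affinity with a PAP gradient in DTT-containing buffer. […] Substrate-dependent PAP formation was the read-out.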
# [6] = 37 °C, pH 7, aqueous buffer, kinetic from dmso stock
# [7] = 37°C, 0.25 M potassium phosphate pH 7.0, […] (v/v) acetone, 7.5 mM 2-mercaptoethanol, light scattering
# T1 sequence (P17988 whole entry): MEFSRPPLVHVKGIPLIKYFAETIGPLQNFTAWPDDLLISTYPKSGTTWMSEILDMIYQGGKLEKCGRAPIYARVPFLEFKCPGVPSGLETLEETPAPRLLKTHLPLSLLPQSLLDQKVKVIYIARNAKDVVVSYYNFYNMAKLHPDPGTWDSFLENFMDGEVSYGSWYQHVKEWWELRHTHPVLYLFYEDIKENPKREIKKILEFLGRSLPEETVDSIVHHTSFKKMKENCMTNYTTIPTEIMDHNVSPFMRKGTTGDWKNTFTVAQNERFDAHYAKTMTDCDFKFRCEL
smiles,measurement,setting,value
Oc1ccc2ccccc2c1 [2-Naphthol],"Rate of sulfation, rSULT1A1 pretreated with 1 mM GSSG",rSULT1A1 [1],50.2±2.1 ^c nmoles of product/mg/min
same,"Rate of sulfation, rSULT1A1 pretreated with 5 mM DTT",rSULT1A1 [1],38.3±4.7 nmoles of product/mg/min
"Oc1ccc(-c2ccc(Cl)cc2)c(Cl)c1 [4-OH PCB 8, 2,4′-Dichloro-biphenyl-4-ol]",Solubility,[2]; [6],≥ 500 µM
same,IC50,rSULT2A3,~400 µM
Oc1c(Cl)cc(-c2ccccc2)cc1Cl [4-OH PCB 14],Solubility,[2]; [7],≥1000 µM
same,"Sulfation at varying OHPCB concentrations, rSULT1A1 pretreated with 1 mM GSSG",rSULT1A1 [3],concentration-dependent sulfation
Oc1c(Cl)cc(-c2ccccc2Cl)cc1Cl [4-OH PCB 34],Solubility,[2]; [7],300 µM
same,Substrate activity for hSULT2A1,hSULT2A1,good substrates
Oc1ccc(-c2ccc(Cl)cc2)cc1 [4′-OH PCB 3],Solubility,[2]; [7],300 µM
"Oc1ccc(-c2ccccc2Cl)cc1Cl [4′-OH PCB 6, 3,2′-Dichloro-biphenyl-4-ol]",Solubility,[2]; [6],250 µM
same,IC50,rSULT1A1 [4],22.7 µM
same,Inhibition of rSULT2A3 reached,rSULT2A3,less than 50%
same,"Sulfation at varying OHPCB concentrations, rSULT1A1 pretreated with 1 mM GSSG",rSULT1A1 [3],concentration-dependent sulfation
same,"Rate of sulfation, rSULT1A1 pretreated with 1 mM GSSG",rSULT1A1 [1],37.3±4.0 nmoles of product/mg/min
Oc1ccc(-c2cc(Cl)ccc2Cl)cc1 [4′-OH PCB 9],Solubility,[2]; [7],500 µM
same,Inhibition of rSULT2A3 reached,rSULT2A3,full inhibition
same,Substrate inhibition in both reduced and oxidized rSULT1A1-catalyzed reactions,rSULT1A1 [3],presence of substrate inhibition
same,Sulfation by GSSG-pretreated rSULT1A1 compared with GSH-pretreated enzyme,rSULT1A1 [3],only slightly increased
same,Inhibition of hSULT2A1,hSULT2A1,potent inhibitor
Oc1ccc(-c2ccc(Cl)c(Cl)c2)cc1 [4′-OH PCB 12],Solubility,[2]; [7],≥500 µM
Oc1ccc(-c2ccc(Cl)cc2Cl)cc1Cl [4′-OH PCB 25],Solubility,[2]; [7],100 µM
"Oc1ccc(-c2ccc(Cl)c(Cl)c2)c(Cl)c1 [4′-OH PCB 33, 2,3′,4′-Trichloro-biphenyl-4-ol]",Solubility,[2]; [6],50 µM
same,IC50,rSULT1A1 [4],26.2 µM
same,Inhibition of rSULT2A3 reached,rSULT2A3,less than 50%
same,"Sulfation at varying OHPCB concentrations, rSULT1A1 pretreated with 1 mM GSSG",rSULT1A1 [3],concentration-dependent sulfation
Oc1ccc(-c2ccc(Cl)c(Cl)c2)cc1Cl [4′-OH PCB 35],Solubility,[2]; [7],50 µM
same,Substrate inhibition with rSULT1A1,rSULT1A1 [5],did not show substrate inhibition
Oc1ccc(-c2cc(Cl)cc(Cl)c2)cc1Cl [4′-OH PCB 36],Solubility,[2]; [7],50 µM
same,Inhibition of rSULT1A1 reached,"rSULT1A1 [4]; 2-naphthol as substrate, up to full inhibition or limit of solubility",about 65%
Oc1c(Cl)cc(-c2ccc(Cl)cc2Cl)cc1Cl [4′-OH PCB 68],Solubility,[2]; [7],50 µM
same,Substrate activity for hSULT2A1,hSULT2A1,good substrates
Oc1ccc(Cl)cc1-c1ccc(Cl)c(Cl)c1 [6′-OH PCB 35],Solubility,[2]; [7],100 µM
same,Substrate inhibition with rSULT1A1,rSULT1A1 [5],did not show substrate inhibition
same,Substrate inhibition in both reduced and oxidized rSULT1A1-catalyzed reactions,rSULT1A1 [3],absence of substrate inhibition
same,Sulfation by GSSG-pretreated rSULT1A1 compared with GSH-pretreated enzyme,rSULT1A1 [3],only slightly increased
